# Screening results as filed in PubChem BioAssay.
# MrgX1 PAM – allosterically activates human MrgX1 receptor signaling | B-score at 10 µM | Q96LB2 | MrgX1-HEK293, Fluo-4 calcium flux, FDSS; stronger effect = higher value | 0.63% of 310,000 active;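 active = plate-corrected calcium response at least 3 library SD above typical, normal starting fluorescence, not activating the receptor alone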;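 also: compound read alongside a low EC10 to EC30 dose of BAM8-22 agonist; peak minus trough fluorescence over baseline measured at the second addition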
# Target sequence (Q96LB2 whole entry, looked up): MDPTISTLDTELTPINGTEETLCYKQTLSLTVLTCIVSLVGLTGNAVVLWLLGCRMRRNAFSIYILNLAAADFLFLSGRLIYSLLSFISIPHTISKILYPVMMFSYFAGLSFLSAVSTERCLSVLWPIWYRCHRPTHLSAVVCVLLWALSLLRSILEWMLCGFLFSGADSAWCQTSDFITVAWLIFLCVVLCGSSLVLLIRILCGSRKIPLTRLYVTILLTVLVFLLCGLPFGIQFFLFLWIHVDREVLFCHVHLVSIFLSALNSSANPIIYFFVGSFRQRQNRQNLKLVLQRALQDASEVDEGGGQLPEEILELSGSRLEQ
# MrgX1 agonist – human MrgX1 receptor agonism, primary screen. B-score at 10 µM. MrgX1-HEK293 cells, Fluo-4 calcium fluorescence, agonist mode; stronger effect = higher value. Q96LB2. 0.44% of 310,000 active;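 active = calcium response B-score plate-corrected fluorescence ratio at least 3 library SD, with starting fluorescence B-score inside 5 SD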
#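 Assay system: MrgX1-expressing HEK293 cells / Amount: fifteen thousand cells per well / Doses: test compound in the initial addition of three / Timing: cells plated overnight, dye loaded 0.5 h 37 °C, 0.5 h room temperature / Technique: kinetic calcium dye fluorescence, Fluo-4 NW / Control set: positive and negative controls per plate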
# Cl transport mod – KCC2 (human) Cl- transport modulation | 2.2% of 190,000 active | Q9H2X9 | KCC2 cells, thallium flux FluoZin-2 fluorescence | B-score of Tl+ flux slope (higher = more flux/activation; lower = inhibition) at 10 µM | AID 1456;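 active = thallium flux slope and its plate-corrected score both differing from the plate sample mean at a set confidence after two filtering rounds, in either direction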;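 also: slope of fluorescence scaled to starting intensity during 10 to 20 s after thallium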
# RGS4 inh – inhibitors of human RGS4; HEK293 M3R/RGS4 inducible, Fluo-4 calcium flux; stronger effect = higher value; triggered by carbachol at its EC20; 0.45% of 310,000 active; B-score at 10 µM; P49798;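 active = B-score, a plate-corrected calcium signal, over three deviations above library mean, with baseline fluorescence within five deviations of library mean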;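 also: RGS4 expression induced by doxycycline in cells with stable M3 receptor; B-score is computed from the integrated fluorescence ratio over baseline after carbachol; higher B-score means a larger calcium signal and so more RGS4 inhibition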
# Target sequence (P49798 whole entry, looked up): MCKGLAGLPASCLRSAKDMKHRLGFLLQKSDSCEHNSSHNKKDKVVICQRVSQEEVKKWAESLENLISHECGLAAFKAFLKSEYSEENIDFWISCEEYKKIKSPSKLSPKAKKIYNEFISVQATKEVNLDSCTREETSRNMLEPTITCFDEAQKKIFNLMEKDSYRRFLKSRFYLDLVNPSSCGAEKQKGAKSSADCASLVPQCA
# MrgX1 antag – blocks BAM8-22 activation of human MrgX1 receptor; MRGX1-HEK293 calcium flux, Fluo-4, BAM8-22 antagonism; stronger effect = lower value; AID 588676; B-score at 10 µM; 1.3% of 310,000 active;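 active = calcium-response B-score plate-corrected more than 3 library SD below zero, starting fluorescence within 5 deviations, no agonist response on first addition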;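 also: peak minus trough fluorescence over baseline after final BAM8-22 challenge near maximal dose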
# RGS4 act – RGS4 potentiation or activation; HEK293 M3R/inducible RGS4, carbachol calcium flux Fluo4; stronger effect = lower value; B-score at 10 µM; 0.92% of 310,000 active; AID 463111;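 active = B-score of the integrated calcium signal more than 4 SD below the library mean, with starting fluorescence not abnormally high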;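 also: negative B-score means reduced calcium response which marks RGS4 activation or potentiation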
#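 Material: Inducible-RGS4 HEK293 cells carrying M3 receptor; also added: carbachol at ECmax as muscarinic agonist stimulus; incubation: compound preincubation 20 min at room temperature before agonist; signal: Fluo4-AM (2 µM) calcium-flux fluorescence, kinetic read; measure: integrated calcium ratio converted to B score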
# * marks the source's active call; other numbers are inactive results; i = inactive; · = no result shown. Sampled rows, rich in hits. Any-hit rate of the full collection: about 4.7%.
SMILES,MrgX1 PAM,MrgX1 agonist,Cl transport mod,RGS4 inh,MrgX1 antag,RGS4 act
CCOc1ccccc1-c1cc(C(=O)N/N=C/c2cccnc2)c2ccccc2n1,i,i,·,i,i,i
CC(NC(=O)c1sc2cc([N+](=O)[O-])ccc2c1Cl)C(C)(C)C (centres undefined),6.9*,i,0.89,i,i,i
Cc1ccc(C)c(NC(=O)Cn2ccn(-c3ccc4c(c3)OCO4)c(=O)c2=O)c1,i,i,·,i,i,i
O=C(Nc1ccc(CN2CCCCC2)cc1)c1c(F)c(F)c(F)c(F)c1F,i,i,0.17,i,i,-7.3*
CCC/C(=N/NC(=O)c1csc(C)c1C)c1ccc(Cl)s1,i,i,3.7*,i,i,i
CCn1cc(C(=O)NCCc2ccc(OC)cc2)c(=O)c2ccc(C)nc21,i,i,·,i,i,i
CC(C)CN(C(=O)COC(=O)CCCc1c[nH]c2ccccc12)c1c(N)n(Cc2ccccc2)c(=O)[nH]c1=O,i,i,·,i,i,i
CCOC(=O)Cc1csc(NC(=O)c2ccc(C)cc2)n1,i,i,-0.074,i,i,i
COc1cccc(C(=O)N/N=C2\SCC(=O)N2Cc2ccc3c(c2)OCO3)c1,i,i,·,i,-5.6*,i
COC(=O)c1ccc(Oc2cc(C)nc(NCc3ccccc3)n2)cc1,i,i,0.28,i,i,i
O=C(N/N=C/c1ccccc1)c1ccco1,i,i,1.6,i,i,i
CC1CCCCN1C(=O)CSc1nc(C2CC2)nc2c1cnn2-c1ccccc1 (centres undefined),i,i,·,i,i,-7*
CCOC(=O)C(=Cc1c[nH]c2ccc(S(=O)(=O)N(C)C)cc12)C(=O)OCC,6.7*,i,-0.41,i,i,i
Cc1c(C)c2c(C)nn(-c3ccccc3)c2[nH]c1=O,i,i,0.023,i,i,i
COc1ccccc1CC(=O)Nc1ccc(Cl)cc1C(=O)O,i,i,-0.76,i,i,i
CN(C)S(=O)(=O)c1cccc(NC(=O)c2ccc(S(=O)(=O)N3CCCC3)cc2)c1,i,i,·,i,i,i
CNC[C@H](NC[C@@H](NCCCc1ccccc1)c1ccccc1)[C@H](C)O,i,i,·,i,i,i
CN(CCOc1ccccc1)CC(=O)Nc1ccc(Cl)cc1[N+](=O)[O-],13*,i,-0.39,i,i,i
COCCN(C(=O)c1snc(C(N)=O)c1N)C(C(=O)NC1CCCCC1)c1ccc(N(C)C)cc1 (centres undefined),i,i,·,i,i,i
O=C(NC(=S)Nc1ccc(Cl)cn1)c1cccs1,i,i,21*,i,i,i
O=C(CSc1cn[nH]n1)Nc1cccc(C(F)(F)F)c1,i,i,·,i,i,i
N#C/C(=C\c1ccco1)C(=O)NCC1CCCO1 (centres undefined),i,i,2.3,i,i,i
CCN(CC)c1ccc(/C=C(/C#N)c2nc3ccc(C)cc3[nH]2)c(OC(C)C)c1,i,40*,i,i,i,i
O=C(NCCN1CCOCC1)C1CC(=O)N(c2ccc(F)cc2)C1 (centres undefined),i,i,·,i,i,i
O=C(c1ccccc1)N1CCN(c2ncccn2)CC1,i,i,·,i,i,i
SMILES,MrgX1 PAM,MrgX1 agonist,Cl transport mod,RGS4 inh,MrgX1 antag,RGS4 act
COc1ccc(/C=N/NC(=O)NC23CC4CC(CC(C4)C2)C3)c(OC)c1,6.9*,i,·,i,i,i
Cc1ccc(S(=O)(=O)N2CCC(=O)N(C(COCc3ccc(Cl)c(Cl)c3)Cc3ccccc3)CC2)cc1 (centres undefined),i,i,-2.6,i,-6.1*,i
Cc1cc2c(=O)oc(-c3ccc(F)cc3)nc2s1,i,i,-0.49,i,-23*,i
O=C(COC(=O)c1ncc(Cl)c(Cl)c1Cl)Nc1cccnc1Cl,i,i,·,i,i,i
O=C1Nc2cc(C(=O)NCC3CCCO3)ccc2S/C1=C/c1ccccc1F (centres undefined),i,i,·,i,i,i
Cc1c(N2C(=O)/C(=C/c3cccc4ccccc34)SC2=S)c(=O)n(-c2ccccc2)n1C,i,i,-6.8*,i,i,i
O=C(NCCCn1ccnc1)c1ccc(C(F)(F)F)cc1,i,i,·,i,i,i
COc1cccc(-c2nc(=S)c3c(n2Cc2ccco2)CCCC3)c1,i,i,13*,i,i,i
CC12CCC(C(=O)N(CSC(=S)N/N=C\c3ccccc3O)C1=O)C2(C)C (centres undefined),9.3*,i,13*,i,i,i
Cc1cc(OCC(=O)NNC(=S)NC(=O)c2cccs2)ccc1Cl,8.4*,i,·,i,i,-7.8*
CC1CCN(c2cc(C#N)c(C#N)cc2[N+](=O)[O-])CC1,11*,i,2,i,i,i
Oc1ccccc1C1CC(c2cccs2)=NC(c2ccc(Cl)cc2)N1 (centres undefined),7.4*,i,0.98,i,i,i
CC(Sc1nnc2c(n1)[nH]c1ccccc12)C(=O)N(C)C1CCCCC1 (centres undefined),i,i,·,i,-7.2*,i
COc1ccccc1N1CCN(C2CCCN(C(=O)CCN3CCCCO3)C2)CC1 (centres undefined),i,i,·,i,i,i
CCOc1ccc(NC(=O)COC(=O)COc2cccc3c2OC(C)(C)C3)cc1,i,i,·,i,i,i
COc1ccccc1-c1cnn2c(NCc3ccccc3)cc(C)nc12,i,i,·,i,i,-7.3*
c1ccc(COc2ccc(CNCc3cccs3)cc2)cc1,i,i,·,i,i,-8.3*
COc1cccc(NC(=O)CNC(=O)Cn2cnc3sc(C)c(C)c3c2=O)c1,i,i,·,i,i,i
Cc1nc2c(C(=O)N3CCN(C)CC3)cnn2c(C)c1Cc1ccc(Cl)cc1,i,i,-3.5,i,i,i
Cc1ccc(NS(=O)(=O)c2cc([N+](=O)[O-])ccc2N/N=C/c2sc(N3CCOCC3)nc2-c2ccccc2)c(C)c1,i,i,0.91,i,-9.4*,i
COc1ccc(Cl)cc1/C=C(\C#N)C(N)=O,i,30*,-0.017,i,i,i
COc1ccccc1NS(=O)(=O)c1ccc(C)c(C(=O)NCCCN2CCCC2=O)c1,i,i,·,i,-9.1*,i
